# ChEMBL document CHEMBL5154824, “Design and synthesis of multifunctional microtubule targeting agents endowed with dual pro-apoptotic and anti-autophagic efficacy” (Eur J Med Chem, 2022)
# Activity calls are given as the source filed them. The rule behind the calls is not given here.
# Experiments:
# [1] = test system: HeLa; experiment: Induction of morphological changes in human HeLa cells assessed as cell rounding at 10 uM incubated for 3 hrs by phalloidin staining based laser scanning confocal microscopic analysis; assay type: functional
# Procedure, shortened: (§1)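 HeLa cells in growth medium were treated at 1 or 10 μM, with BafA1 300 nM as reference, for 3 h. Cells were fixed in 4% PFA, stained with anti-GM130 for the Golgi and AF647-phalloidin for actin, and imaged by laser scanning confocal microscopy.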
# [2] = test system: HeLa; experiment: Induction of autophagy in human HeLa cells assessed as increase in number of autophagosomes formation at 1 uM measured after 3 hrs by immunofluorescence based laser scanning confocal microscopic analysis; assay type: functional, cell-based
# Procedure, shortened: (§2)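 HeLa cells in growth medium were treated at 1 or 10 μM, with BafA1 300 nM as reference, for 3 h. Cells were fixed in ice-cold methanol, immunostained for LC3 (autophagosomes) and LAMP1, and imaged by laser scanning confocal microscopy.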
# [3] = Ratio of IC50 for cytotoxicity against human HeLa cells overexpressing tubulin beta3 assessed as inhibition of cell growth measured after 48 hrs to IC50 for cytotoxicity against human HeLa cells assessed as inhibition of cell growth measured after 48 hrs; assay type: functional
# Procedure, shortened: (§3)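 MTT assay: cells exposed to increasing compound concentrations for 48 h. Lines were A2780 and its P-gp-overexpressing A2780AD counterpart, and HeLa and HeLa β3 (tubulin β3-overexpressing). IC50 is the mean ± SD of three independent experiments. R/S is the IC50 in the resistant line divided by that in the parental line.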
# [4] = test system: OE19; experiment: Cytotoxicity against human OE19 cells assessed as inhibition of cell growth measured after 72 hrs by MTT assay; assay type: functional, cell-based; settings: OE19, 72 h
# Procedure, shortened: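 Oesophageal adenocarcinoma lines were exposed to at least 8 increasing concentrations for 72 h. Viability was measured by MTT. IC50 is the mean ± SD of at least three independent experiments.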
# [5] = test system: A2780; experiment: Cytotoxicity against human A2780 cells assessed as inhibition of cell growth measured after 48 hrs by MTT assay; assay type: functional, cell-based; settings: A2780, 48 h
# Procedure, shortened: (§4)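 MTT assay. Cells were exposed for 48 h to increasing concentrations of compound. Ovarian A2780 was paired with its P-gp-overexpressing A2780AD counterpart, and HeLa with HeLa β3, which overexpresses the tubulin β3 isotype. IC50 is the mean ± SD of three independent experiments.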
# [6] = biological target: Tubulin (Homo sapiens) (UniProt P68371+Q9H4B7+P0DPH7+P68366+Q13509+Q71U36+P04350+Q3ZCM7+P07437+P68363+Q9BQE3+Q6PEY2+Q13885+Q9BVA1+Q9BUF5); experiment: Binding affinity to tubulin (unknown origin) assessed as fluorescence peak around 460 nm by UV/vis absorption spectroscopy; assay type: protein-complex assay
# [7] = test system: HeLa; experiment: Induction of morphological changes in human HeLa cells assessed as increase in actin stress fibres at 10 uM incubated for 3 hrs by phalloidin staining based laser scanning confocal microscopic analysis; assay type: functional, cell-based; procedure, shortened: as §1
# [8] = Ratio of IC50 for cytotoxicity against human […] assessed as inhibition of cell growth measured after 48 hrs to IC50 for cytotoxicity against human A2780 cells assessed as inhibition of cell growth measured after 48 hrs; assay type: functional; procedure, shortened: as §3
# [9] = test system: A2780; experiment: Cytotoxicity against human A2780AD cells assessed as inhibition of cell growth measured after 48 hrs by MTT assay; assay type: functional, cell-based; settings: A2780, 48 h; procedure, shortened: as §4
# [10] = test system: HeLa; experiment: Induction of autophagy in human HeLa cells assessed as increase in number of autophagosomes formation at 10 uM measured after 3 hrs by immunofluorescence based laser scanning confocal microscopic analysis; assay type: functional, cell-based; procedure, shortened: as §2
# [11] = test system: HeLa; experiment: Cytotoxicity against human HeLa cells overexpressing tubulin beta3 assessed as inhibition of cell growth measured after 48 hrs by MTT assay; assay type: functional, cell-based; procedure, shortened: as §4
# [12] = test system: SCC-4; experiment: Induction of apoptosis in human SCC-4 cells assessed as increase in apoptotic cells at 0.5 uM after 48 hrs by Annexin V-FITC/PI staining based flow cytometry method; assay type: functional, cell-based
# Procedure, shortened: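 SCC4 cells were treated at 0.5 or 2 μM for 48 h, then stained with Annexin V/PI and analysed by flow cytometry. Data are mean ± SEM of three independent experiments, with an unpaired one-tailed t-test versus vehicle.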
SMILES,Activity [1],Activity [2],Ratio IC50 [3],IC50 [4],IC50 [5],Activity [6],Activity [7],Ratio IC50 [8],IC50 [9],Activity [10],IC50 [11],Activity [12]
O=C(OC1=C(c2cccc3ncccc23)Oc2cc3ccccc3cc2-n2cccc21)C1CCNCC1,Active,Active,–,–,–,–,–,–,–,–,–,–
CN1CCN(C(=O)OC2=C(c3cccc4ncccc34)Oc3cc4ccccc4cc3-n3cccc32)CC1,–,–,0.71,730 nM,600 nM,Active,Active,0.67,399 nM,Active,331 nM,Active
